Here are results for 40 compounds from ChEMBL document CHEMBL4513216, “Probing the Open Global Health Chemical Diversity Library for Multistage-Active Starting Points for Next-Generation Antimalarials” (ACS Infect Dis, 2020).

Molecules are shown by their SMILES.

The nature of the data set: Toxicity liver stage against HepG2, at 10uM. In kind it is cell-based. Also on record: test concentration 10 uM, cell line HepG2-A16-CD81EGFP. The settings on record: human, HepG2-A16-CD81EGFP cells; read-out: INHIBITION
In a few lines: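 Uninfected HepG2-A16-CD81EGFP cells, 3 × 10^3 per well, 1536-well, plated on prespotted compound at 10 μM final, parasite-free screening media added to match infected plates; puromycin 10 μM positive, DMSO 0.5% negative; run in parallel with 48 h PbLuc assay at 37 °C, 5% CO2; viability by CellTiter-Glo luminescence, normalized to controls.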
Take `Cc1cc(NC(=O)NCC2CCN(C(C)C)C2)no1` (stereo not given): the cytotoxicity at 10 µM was -15.3%.
The value for `Nc1nccc(N2CCC(Cc3ccccc3Cl)(C(=O)O)CC2)n1` was -21.8%; that for `CSc1ccc(C(=O)N2CCCC(Nc3ccc(F)cc3)C2)cc1` (stereo not given) was -11.4%.
Next, `O=C1CCC2(CCC(NC3CCOCC3)CC2)N1Cc1ccccc1` (stereo not given): -0.0368%.
The value for `CCOc1ccc(CC(CNC(=O)c2ccoc2)C(N)=O)cc1` (stereo not given) was 5.37%; that for `O=C(NCc1cnn(-c2ccc(F)cc2F)c1)C1CCCO1` (stereo not given) was 8.69%.
Consider `O=C(NCc1cccnc1-n1cncn1)C1CC2(CCNCC2)CN1` (stereo not given), for which the cytotoxicity at 10 µM came to 2.08%.
The value for `CCn1c(Cn2cncn2)nnc1C1CCN(Cc2ccncc2)CC1` was 12.3%.
Next, `O=C(c1nn[nH]c1Nc1cccc(Cl)c1)N1CCSCC1`: 20.3%; `c1cc(-c2nnc([C@H]3CCN(C4CCOCC4)C3)o2)ccn1`: -61.3%; `O=C(c1ccccc1)N1CC2(CCNC2)OCc2ccccc21` (stereo not given): 13%.
The value for `CC(C)c1cc(-c2cnn(C)c2C2CC2)c(C#N)c(N)n1` was 28.5%; that for `CN1CCCN(C(=O)NCCOc2ccc3c(c2)OCO3)CC1` was -17.5%.
For `CCCc1nc(C)c(CNc2nc(C)nc3oc(C)nc23)s1`, the cytotoxicity at 10 µM was -44.6%.
In the case of `N#Cc1cccnc1N1CCCC(CO)(Cc2ccc(F)cc2)C1` (stereo not given), the cytotoxicity at 10 µM came to 3.3%.
Next, `CC(C)CN1CC(c2nc(-c3cccc(F)c3)c[nH]2)CC1=O` (stereo not given): 4.52%; `CCC1=N[C@@]2(CC[C@@H]3CN(CC4CC4)C[C@@H]32)C(=O)N1CC`: 6.56%; `CN(C)C(=O)c1n[nH]c2c1CN(Cc1nccs1)CC2`: -150%.
For the compound `O=C(Cn1ccc(=O)cc1)NCc1ccc2sccc2c1`, the cytotoxicity at 10 µM is 0.592%.
The value for `O=C(C1SCCc2sccc21)N1CCCCC1` (stereo not given) was 9.78%.
Next, `CC(C)CNC(=O)c1cn(C(C)C)cc2c(=O)[nH]nc1-2`: 0.583%; `N#Cc1cc(F)ccc1CN1CCCCC1Cn1cncn1` (stereo not given): 5.41%; `CC1c2cccn2CCN1S(=O)(=O)N1CCCCCC1` (stereo not given): -2.3%.
As for `CCCS(=O)(=O)N1Cc2c(ncn2Cc2ccccc2)C[C@H]1C(=O)OC`, the cytotoxicity at 10 µM came out at 0.434%.
`Cc1ncc(CNC(C)(C)CO)c2cc(C(=O)c3ccc(Br)cc3)oc12`: the cytotoxicity at 10 µM came out at 12.7%.
Next, `COC(=O)C(NC(=O)c1ccc(C)cc1C)c1cccnc1` (stereo not given): -41.9%; `CC(=O)N1CCCC1C(=O)NCCOc1cccc(F)c1` (stereo not given): -7.81%.
The value for `Cn1cc(CN2CC[C@H]3O[C@H](C(=O)NCc4ccco4)CC[C@H]32)cn1` was -1.85%; that for `Cc1nc(COC(=O)c2cccc3c2OCCO3)cs1` was 1.4%; that for `CCOCC(=O)N1CC[C@@H]2O[C@@H](C)C[C@H]2C1` was -69.2%.
Next, `Fc1ccc(Cn2ncc3c2CN(c2ncccn2)C3)cc1`: 1.5%; `COCC(=O)N1CCC(c2nc3ccc(N4CCOCC4)cn3n2)CC1`: 12%; `COCC(=O)N1CCCCC1c1nc(N(C)C)ncc1-c1cc(C)no1` (stereo not given): 5.93%.
For `CN(C)CCNc1c(-c2ccccc2)c(=O)c1=O`, the cytotoxicity at 10 µM is -9.11%.
Next, `CCN(Cc1nonc1C)C(=O)c1cc(C(F)(F)F)nn1C`: 2.06%.
Next, `COc1ccnc(N2CCN(C(=O)c3csc(C(C)C)n3)CC2)n1`: -1.82%.
The value for `CCCn1[nH]c(CNc2cccc(Cl)c2)nc1=O` was 0.566%.
For `COc1cccc(-c2nc3c([nH]2)CC(C)(C)CNC3=O)c1OC`, the cytotoxicity at 10 µM is -5.82%.
Next, `Fc1ccc2c(c1)C(NCc1nnc3n1CCCCC3)CCCO2` (stereo not given): -9.52%; `CC(c1cccc(Cl)c1)N(C)CCS(=O)(=O)CCC(N)=O` (stereo not given): -45.8%.
